Key:
[1] = system: rat myocardial infarction (permanent coronary artery occlusion); test: Rat MI 5 days, immunohistochemistry of peri-infarct zone; type: in vivo; settings: 1 mg/kg, 5 days post-artery ligation
[2] = system: isolated human whole blood; test: Human blood assay, cytokine and FPR2 mRNA expression; type: cell-based; settings: for increase in IL-10 mRNA levels / increase in MCP-1 mRNA versus control: isolated human whole blood; for increase in IL-10 mRNA levels: average
human FPR1 = target: T1, human FPR1 (Homo sapiens, UniProt P21462); test: BRET biosensor signaling, HEK293 cells expressing human FPR1; type: cell-based
T1 sequence (P21462 1-350): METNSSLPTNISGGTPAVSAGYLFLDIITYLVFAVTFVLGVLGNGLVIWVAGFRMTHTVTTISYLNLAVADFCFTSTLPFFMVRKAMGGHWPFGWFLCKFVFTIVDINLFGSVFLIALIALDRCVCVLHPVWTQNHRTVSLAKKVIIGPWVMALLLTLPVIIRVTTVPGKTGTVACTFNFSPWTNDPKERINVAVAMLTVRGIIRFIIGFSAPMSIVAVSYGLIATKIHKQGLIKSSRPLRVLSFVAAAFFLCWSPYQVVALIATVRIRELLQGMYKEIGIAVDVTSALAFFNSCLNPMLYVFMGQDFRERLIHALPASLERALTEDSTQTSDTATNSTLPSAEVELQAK

HL-60 cells = test: Oxidative burst assay; type: cell-based, human
[3] = system: mouse myocardial infarction (permanent LAD ligation); test: Mouse MI early short-term treatment, cardiac flow cytometry; type: in vivo; settings: 3 mg/kg, 3 days post MI, mouse heart
Procedure, shortened: (§1)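 Male C57BL/6 mice, 10-12 weeks old, had the LAD permanently occluded by suture under ketamine/xylazine anesthesia and isoflurane ventilation. Test compound, 3 mg/kg, was given by oral gavage once daily, starting 24 hours post MI. Hearts were analyzed about 3 days after occlusion.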

[4] = system: mouse myocardial infarction (permanent LAD ligation); test: Mouse MI early short-term treatment, histology and in situ hybridization; type: in vivo; settings: 3 mg/kg, 3 days post MI
Procedure, shortened: as §1

[5] = system: BioGel-elicited peritoneal macrophages; test: Zymosan phagocytosis assay; type: cell-based, mouse
human FPR2 = target: T2, human FPR2 (Homo sapiens, UniProt P25090); test: BRET biosensor signaling, HEK293 cells expressing human FPR2; type: cell-based; settings: Gαi1, Gαi2, Gαi3, GαoA, GαoB biosensors; FPR2 relative to FPR1
T2 sequence (P25090 1-351): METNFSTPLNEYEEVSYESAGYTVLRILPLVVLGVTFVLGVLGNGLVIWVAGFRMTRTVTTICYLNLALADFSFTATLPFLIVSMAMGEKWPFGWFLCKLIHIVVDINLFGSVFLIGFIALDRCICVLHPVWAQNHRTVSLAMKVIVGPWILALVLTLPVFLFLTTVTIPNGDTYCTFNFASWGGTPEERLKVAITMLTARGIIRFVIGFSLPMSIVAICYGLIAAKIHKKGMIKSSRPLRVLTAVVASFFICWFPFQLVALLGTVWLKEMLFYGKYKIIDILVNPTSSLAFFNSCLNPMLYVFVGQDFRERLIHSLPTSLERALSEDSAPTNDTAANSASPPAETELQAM
Procedure, shortened: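 HEK293 cells transiently expressed human FPR1 or FPR2 with Gαi1, Gαi2, Gαi3, GαoA or GαoB BRET biosensors, and test compound was titrated. EC50 came from a nonlinear concentration-response curve fit. Selectivity ratio was FPR2 EC50/FPR1 EC50.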

[6] = system: isolated human neutrophils; test: Apoptosis assay of isolated human neutrophils activated with SAA; type: cell-based; settings: co-incubation with BMS-986235 and SAA, relative to SAA-only treatment
[7] = system: rat myocardial infarction (permanent coronary artery occlusion); test: Rat MI permanent coronary artery occlusion, 6 weeks; type: in vivo; settings: 1 mg/kg once per day
Procedure, shortened: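 Male Sprague Dawley rats, 6-7 weeks old, had permanent coronary artery occlusion by suture under ketamine/xylazine and isoflurane anesthesia. They received test compound at 1 mg/kg once daily for 6 weeks. LV volumes were measured by echocardiography. Terminally, under isoflurane, a 2.5-F conductance catheter was placed in the LV via right carotid cutdown, with parallel-conductance correction.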

[8] = system: noninfarcted rats challenged with LPS; test: Acute LPS challenge in rat, IL-10; type: in vivo; settings: 1 mg/kg
Procedure, shortened: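 Adult male Sprague Dawley rats, 6-7 weeks old, without infarction, were dosed with test compound at 1 mg/kg and challenged with LPS. The read-out was IL-10 induction. Blood compound levels were taken 1.5 to 3 hours after dosing.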

[9] = system: mouse permanent coronary artery occlusion model; test: Mouse MI 28-day treatment, survival and histomorphometry; type: in vivo
[10] = system: differentiated HL-60 cells; test: Chemotaxis assay; type: cell-based, human
Procedure, shortened: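 In vitro chemotaxis toward test compound was measured in differentiated HL-60 cells: parental, FPR1-deficient and FPR2 KO lines. EC50 came from a nonlinear concentration-response curve.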

[11] = system: rat myocardial ischemia-reperfusion injury; test: Rat ischemia-reperfusion study, 6 weeks; type: in vivo; settings: 1 mg/kg, rat I/R
Procedure, shortened: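 Male Sprague Dawley rats, 6-7 weeks old, underwent coronary ischemia-reperfusion and received test compound at 1 mg/kg for 6 weeks. Hearts were arrested in diastole, removed and mounted on a modified Langendorff apparatus. Passive LV pressure-volume relationships were recorded ex vivo.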

## COc1cc(F)c([C@@H]2CNC(=O)[C@H]2NC(=O)Nc2ccccc2)c(F)c1 [BMS-986235, 1-((3S,4R)-4-(2,6-difluoro-4-methoxyphenyl)-2-oxopyrrolidin-3-yl)-3-phenylurea]
[1]
  myocardial CD206 levels at peri-infarct zone versus vehicle: relative increases
  myocardial IL-10 levels at peri-infarct zone versus vehicle: relative increases
[2]; 0.1 μM
  increase in IL-10 mRNA levels: 3 fold
[2]; 1 μM
  increase in MCP-1 mRNA versus control: 28 fold
[2]; 10 μM
  increase in MCP-1 mRNA versus control: 54 fold
  increase in IL-10 mRNA levels: 6 fold
[2]; any concentration (0.01-10 µM)
  induction of FPR2 mRNA: no significant induction
  induction of IL-6 mRNA: no significant induction
  induction of IL-8 mRNA: no significant induction
  induction of TNFα mRNA: no significant induction
Human FPR1
  BRET signal for Gα12 and Gα13: minimal to no increase
HL-60 cells; HL-60 FPR1 KO line
  Ymax oxidative burst: 38%
HL-60 cells; HL-60 FPR2 KO line
  oxidative burst activity: abolished
HL-60 cells; HL-60 cells expressing both receptors
  Ymax oxidative burst: 97%
HL-60 cells; Homo sapiens, HL-60, read-out: EC50 oxidative burst
  EC50: 130 nM
[3]
  number of total macrophages relative to vehicle: unchanged
[4]
  arginase-1 mRNA within peri-infarct border zone, fold vs vehicle: +6.4 fold
[5]; FPR2 KO-derived peritoneal macrophages
  phagocytosis response above control macrophages: minimal response
[5]; WT-derived peritoneal macrophages
  Ymax zymosan phagocytosis: ~100%
Human FPR2
  selectivity ratios (FPR2 EC50/FPR1 EC50): 164- to 614 fold
[6]
  reduction of percentage of viable neutrophils: 12%
[7]
  Infarct Wall Thickness, change vs vehicle: +38%
  LV End Diastolic Volume (echocardiography), change vs vehicle: -26%
  LV End Systolic Volume (echocardiography), change vs vehicle: -29%
  Scar Area, change vs vehicle: -26%
[8]
  IL-10 induction: efficacious dose
[9]; 3 mg/kg once a day oral
  mortality over the 4 week study: significant reduction
[9]; 3 mg/kg, 4 weeks of treatment
  reduction of infarct scar size relative to vehicle: ~55%
[10]; HL-60 FPR1 KO, bell-shaped response
  concentrations at which chemotaxis attenuation was observed: > 120 nM
[10]; HL-60 FPR2 KO line
  enhancement in chemotaxis: no enhancement
[11]
  ex vivo LV pressure-volume curve vs vehicle: left shifted
  reduction of LV volume at end-diastole: 26%
  reduction of LV volume at end-systole: 42%
  transmural thickness of the infarct wall relative to vehicle: without altering
  viable myocardium at the distal end of the MI: trend toward increased
[11]; Mid MI region
  % Viable Myocardium across infarct wall, increase vs vehicle: 31%
[11]; Proximal MI region
  % Viable Myocardium across infarct wall, increase vs vehicle: 31%
